For series [1], the system named is Fruit. Briefly: Drug residues in Citrus sinensis cvs. Valencia late (Valencia oranges) at 400 mg/L treated for 1 min at 40 degC postharvest measured after 20 days of storage at 17 degC in presence of 0.5% SBC by GC analysis. The class given is ADME. In outline:
(§1)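 'Valencia' oranges were dipped 1 min in TBZ at 600 mg/L (20 °C, ±0.5, 1 or 2% wt/vol SBC), 400 mg/L (40 °C, ±SBC) or 200 mg/L (50 °C, alone), then air-dried. They were sampled at 0, 10 and 20 days at 17 °C. Peel of five fruit was frozen, and 5 g of homogenate was extracted with ethyl acetate/hexane (1/1) plus NaCl. The extract was dried under N2, taken up in acetone and analysed by GC. Results are mg/kg on a whole-fruit basis.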

In series [2] the test system is Penicillium digitatum. Description: Fungicidal activity against TBZ-sensitive Penicillium digitatum infected Valencia oranges assessed as postharvest green mold incidence at 400 mg/L treated for 1 min at 40 degC at 20 hr after fungal conidial inoculation measured after 7 days of storage at 20 degC (water Rvb = 66.7%). In kind it is functional.
In series [3] the test system is Penicillium digitatum. Briefly: Fungicidal activity against TBZ-resistant Penicillium digitatum infected Valencia oranges assessed as postharvest green mold incidence at 400 mg/L treated for 1 min at 40 degC at 20 hr after fungal conidial inoculation measured after 7 days of storage at 20 degC in presence of 0.5% SBC (water Rvb = 81.7%). In kind it is functional.

The subject of series [4] is Penicillium digitatum. Briefly: Fungicidal activity against TBZ-sensitive Penicillium digitatum infected Valencia oranges assessed as postharvest green mold incidence at 400 mg/L treated for 1 min at 40 degC at 20 hr after fungal conidial inoculation measured after 7 days of storage at 20 degC in presence of 2% SBC (water Rvb = 14.2%). In kind it is functional. In outline:
(§2)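 Fruit were surface-disinfected in 1 g/L hypochlorite for 30 s, rinsed, dried, then wounded twice equatorially (2 mm × 2 mm rod). Inoculation was a 1 min dip in P. digitatum conidia, 1 × 10^5 conidia/mL final. Fruit were held 20 h at 20 °C and 90% RH, dipped 1 min (SBC wt/vol), and air-dried. Storage was 20 °C, 90% RH. Decay incidence (% fruit with lesions) was scored at 5 d for mandarins and 7 d for oranges. Three replicates of 40 fruit were used; arcsin-transformed data were compared by LSD, p ≤ 0.05.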

The next series concerns Inner fruit. Briefly: Drug residues in Citrus sinensis cvs. Salustiana (Salustiana oranges) inner fruit at 600 mg/L treated for 1 min at 20 degC postharvest measured after overnight incubation at 17 degC in presence of 2% SBC by GC analysis. The class given is ADME. In outline:
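'Salustiana' oranges were washed with water and air-dried. They were dipped 1 or 3 min in TBZ 600 mg/L at 20 or 50 °C, or 1 min in TBZ 600 mg/L plus 2% SBC at 20 °C, then dried overnight at 17 °C in the dark. Surface residue was taken by water extraction and wax residue by chloroform extraction. Inner residue was measured in fruit after both extractions. Extracts were dried under N2, taken up in acetone and analysed by GC. Values are mg/kg on a whole-fruit basis.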

The test system of series [5] is Penicillium digitatum. Description: Fungicidal activity against TBZ-sensitive Penicillium digitatum infected Nova mandarins assessed as postharvest green mold incidence at 600 mg/L treated for 1 min at 20 degC at 20 hr after fungal conidial inoculation measured after 5 days of storage at 20 degC (water Rvb = 100%). In kind it is functional. The method, boiled down: as §2

The test system of series [6] is Penicillium digitatum. Description: Fungicidal activity against TBZ-sensitive Penicillium digitatum infected Valencia oranges assessed as postharvest green mold incidence at 400 mg/L treated for 1 min at 40 degC at 20 hr after fungal conidial inoculation measured after 7 days of storage at 20 degC in presence of 1% SBC (water Rvb = 29.2%). In kind it is functional. In outline:
as §2

The subject of series [7] is Fruit. Description: Drug residues in Citrus sinensis cvs. Valencia late (Valencia oranges) at 400 mg/L treated for 1 min at 40 degC postharvest measured after 10 days of storage at 17 degC in presence of 0.5% SBC by GC analysis. In kind it is ADME. The method, boiled down:
as §1

The test system of series [8] is Penicillium digitatum. Briefly: Fungicidal activity against Penicillium digitatum infected Valenica oranges assessed as fruit weight loss at 400 mg/L treated for 1 min at 40 degC postharvest at 20 hr after fungal conidial inoculation measured after 14 days of storage at 17 degC (water Rvb = 6.24%). In kind it is functional.
Series [9] deals with Penicillium digitatum. Briefly: Fungicidal activity against Penicillium digitatum infected Valenica oranges assessed as fruit weight loss at 600 mg/L treated for 1 min at 20 degC postharvest at 20 hr after fungal conidial inoculation measured after 14 days of storage at 17 degC (water Rvb = 5.62%). In kind it is functional.
Series [10] has as its system Fruit. Briefly: Drug residues in Citrus sinensis cvs. Valencia late (Valencia oranges) at 400 mg/L treated for 1 min at 40 degC postharvest measured after 10 days of storage at 17 degC in presence of 1% SBC by GC analysis. In kind it is ADME. In outline: as §1
Series [11] relates to Penicillium digitatum. Description: Fungicidal activity against TBZ-resistant Penicillium digitatum infected Nova mandarins assessed as postharvest green mold incidence at 400 mg/L treated for 1 min at 40 degC at 20 hr after fungal conidial inoculation measured after 5 days of storage at 20 degC in presence of 0.5% SBC (water Rvb = 83.3%). In kind it is functional.
Series [12] deals with Penicillium digitatum. Briefly: Fungicidal activity against TBZ-resistant Penicillium digitatum infected Nova mandarins assessed as postharvest green mold incidence at 400 mg/L treated for 1 min at 40 degC at 20 hr after fungal conidial inoculation measured after 5 days of storage at 20 degC (water Rvb = 96.7%). In kind it is functional.
For series [13], the system named is Fruit. Description: Drug residues in Citrus sinensis cvs. Valencia late (Valencia oranges) at 200 mg/L treated for 1 min at 50 degC postharvest measured after 10 days of storage at 17 degC by GC analysis. In kind it is ADME. In outline:
as §1

Series [14] deals with Penicillium digitatum. Description: Fungicidal activity against Penicillium digitatum infected Valenica oranges assessed as fruit weight loss at 400 mg/L treated for 1 min at 40 degC postharvest at 20 hr after fungal conidial inoculation measured after 14 days of storage at 17 degC in presence of 1% SBC (water Rvb = 8.68%). In kind it is functional.
Series [15] relates to Penicillium digitatum. Description: Fungicidal activity against Penicillium digitatum infected Valenica oranges assessed as fruit weight loss at 600 mg/L treated for 1 min at 20 degC postharvest at 20 hr after fungal conidial inoculation measured after 7 days of storage at 17 degC in presence of 1% SBC (water Rvb = 3.89%). The class given is functional.
Series [16] concerns Penicillium digitatum. Briefly: Fungicidal activity against Penicillium digitatum infected Valenica oranges assessed as fruit weight loss at 600 mg/L treated for 1 min at 20 degC postharvest at 20 hr after fungal conidial inoculation measured after 14 days of storage at 17 degC in presence of 1% SBC (water Rvb = 7.65%). In kind it is functional.
Series [17] concerns Fruit. Description: Drug residues in Citrus sinensis cvs. Valencia late (Valencia oranges) at 400 mg/L treated for 1 min at 40 degC postharvest measured after 20 days of storage at 17 degC by GC analysis. In kind it is ADME. In outline: as §1
The subject of series [18] is Penicillium digitatum. Description: Fungicidal activity against Penicillium digitatum infected Valenica oranges assessed as fruit weight loss at 600 mg/L treated for 1 min at 20 degC postharvest at 20 hr after fungal conidial inoculation measured after 21 days of storage at 17 degC in presence of 0.5% SBC (water Rvb = 10.79%). In kind it is functional.

On to `c1ccc2[nH]c(-c3cscn3)nc2c1` [THIABENDAZOLE], for which the Drug uptake amounted to 0.79 mg/kg with Fruit [1]; 0.01 mg/kg in the series with Inner fruit; 0.76 mg/kg in the series on Fruit [7]; 0.7 mg/kg with Fruit [10]; 0.43 mg/kg with Fruit [13]; 0.87 mg/kg in the series on Fruit [17]. The Activity with Penicillium digitatum [2] is 14.2%; in the series on Penicillium digitatum [3], 14.2%; in the series on Penicillium digitatum [4], 12.5%; in the series with Penicillium digitatum [5], 0%; in the series on Penicillium digitatum [6] it was 5%; with Penicillium digitatum [8], 6.26%. For the same compound, the Activity in the series with Penicillium digitatum [9] was found to be 6.33%; with Penicillium digitatum [11], 70%; in the series with Penicillium digitatum [12], 88.3%; in the series on Penicillium digitatum [14], 8.11%; in the series on Penicillium digitatum [15], 4.33%; in the series with Penicillium digitatum [16], 8.47%. Further, the Activity in the series on Penicillium digitatum [18] is recorded as 11.84%.

For the origin of these results see ChEMBL document CHEMBL3045217, “Factors affecting the synergy of thiabendazole, sodium bicarbonate, and heat to control postharvest green mold of citrus fruit” (J Agric Food Chem, 2008).
